Assays:
[1] = target: D(2) dopamine receptor (Rattus norvegicus, UniProt P61169); assay: Displacement of [3H] Spiperone from rat striatum dopamine D2 receptor measured after 30 mins by liquid scintillation counter method
Summary of the method: (§1)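 Competition binding in rat brain tissue membranes against D2, 5-HT1A and 5-HT2A sites; Ki reported as mean ± S.E.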

[2] = target: T1, 5-hydroxytryptamine receptor 1A (Rattus norvegicus, UniProt P19327); assay: Displacement of [3H]-8-OH-DPAT from rat cerebral cortex 5HT1A receptor measured after 15 mins by liquid scintillation counter method
T1 sequence (P19327 whole entry): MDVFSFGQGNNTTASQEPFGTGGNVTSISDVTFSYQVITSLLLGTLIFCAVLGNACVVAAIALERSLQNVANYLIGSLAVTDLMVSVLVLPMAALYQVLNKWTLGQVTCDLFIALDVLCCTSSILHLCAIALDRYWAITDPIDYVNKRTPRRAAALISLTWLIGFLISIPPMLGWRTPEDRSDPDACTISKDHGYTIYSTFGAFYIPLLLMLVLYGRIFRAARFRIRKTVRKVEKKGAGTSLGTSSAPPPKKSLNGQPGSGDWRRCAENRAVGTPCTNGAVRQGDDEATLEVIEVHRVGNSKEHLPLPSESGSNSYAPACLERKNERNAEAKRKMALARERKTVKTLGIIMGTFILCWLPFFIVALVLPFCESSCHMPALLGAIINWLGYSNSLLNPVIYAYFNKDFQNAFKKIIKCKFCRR

[3] = target: 5-hydroxytryptamine receptor 2A (Rattus norvegicus, UniProt P14842); assay: Displacement of [3H]-ketanserin from rat cerebral cortex 5HT2A receptor measured after 20 mins by liquid scintillation counter method; summary of the method: as §1
5-hydroxytryptamine receptor 2A, sequence (P14842 whole entry): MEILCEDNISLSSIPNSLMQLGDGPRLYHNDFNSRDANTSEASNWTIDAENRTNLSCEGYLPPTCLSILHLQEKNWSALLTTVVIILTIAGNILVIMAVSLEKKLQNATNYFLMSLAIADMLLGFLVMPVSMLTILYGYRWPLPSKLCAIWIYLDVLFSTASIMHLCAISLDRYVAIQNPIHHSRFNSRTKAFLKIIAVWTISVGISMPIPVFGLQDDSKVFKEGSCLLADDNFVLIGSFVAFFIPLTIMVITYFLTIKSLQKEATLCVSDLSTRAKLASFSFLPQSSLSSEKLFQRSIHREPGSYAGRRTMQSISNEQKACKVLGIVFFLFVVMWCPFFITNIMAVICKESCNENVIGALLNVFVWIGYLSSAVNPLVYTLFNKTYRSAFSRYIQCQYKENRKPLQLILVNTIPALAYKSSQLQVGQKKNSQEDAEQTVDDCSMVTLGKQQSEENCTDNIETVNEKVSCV

D(2) dopamine receptor, sequence (P61169 whole entry): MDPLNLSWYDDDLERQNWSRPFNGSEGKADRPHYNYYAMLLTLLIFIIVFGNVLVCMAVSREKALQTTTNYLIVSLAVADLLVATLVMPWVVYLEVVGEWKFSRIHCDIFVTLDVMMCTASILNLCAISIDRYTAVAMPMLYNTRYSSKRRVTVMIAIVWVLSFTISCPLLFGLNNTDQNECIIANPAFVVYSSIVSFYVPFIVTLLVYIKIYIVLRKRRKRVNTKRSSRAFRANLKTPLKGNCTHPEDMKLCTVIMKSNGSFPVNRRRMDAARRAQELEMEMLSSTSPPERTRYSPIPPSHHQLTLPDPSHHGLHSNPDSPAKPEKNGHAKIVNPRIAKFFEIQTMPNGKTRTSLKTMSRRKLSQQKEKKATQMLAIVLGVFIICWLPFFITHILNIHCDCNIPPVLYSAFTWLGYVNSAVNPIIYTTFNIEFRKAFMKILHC

Structure (SMILES) | Ki [1] | Ki [2] | Ki [3]
Cc1ccccc1CN1C2CCC1CC(NC(=O)c1ccc3ccccc3c1)C2 (configuration not stated) | 118 nM | 193 nM | 1290 nM
O=C(NC1CC2CCC(C1)N2Cc1cccc(C(F)(F)F)c1)c1ccc2ccccc2c1 (configuration not stated) | 217 nM | 130 nM | 209 nM
O=C(NC1CC2CCC(C1)N2Cc1cccnc1)c1ccc2ccccc2c1 (configuration not stated) | 2400 nM | 485 nM | 484 nM
O=C(NC1CC2CCC(C1)N2Cc1ccccc1C(F)(F)F)c1ccc2ccccc2c1 (configuration not stated) | 537 nM | 476 nM | 102 nM
Cc1ccc(CN2C3CCC2CC(NC(=O)c2ccc4ccccc4c2)C3)cc1 (configuration not stated) | 0.4 nM | 728 nM | 854 nM
COc1cc(C(=O)NC2CC3CCC(C2)N3Cc2ccccc2)nc2ccccc12 (configuration not stated) | > 10000 nM | 30.5 nM | 495 nM
O=C(NC1CC2CCC(C1)N2Cc1ccc(Br)cc1)c1ccc2ccccc2c1 (configuration not stated) | 4.5 nM | 230 nM | 326 nM
O=C(NC1CC2CCC(C1)N2Cc1ccccc1)c1ccc2ccccc2n1 (configuration not stated) | 589 nM | 62.7 nM | 502 nM
O=C(NC1CC2CCC(C1)N2Cc1ccc(Cl)cc1)c1ccc2ccccc2c1 (configuration not stated) | 0.4 nM | 2500 nM | 397 nM
